These results are taken from ChEMBL document CHEMBL5678802, “Small-molecule p21-activated kinase inhibitor PF-3758309 is a potent inhibitor of oncogenic signaling and tumor growth” (Proc Natl Acad Sci U S A, 2010).

Data set [1] concerns the target Ribosomal protein S6 kinase alpha-3 (Homo sapiens, UniProt P51812). Description: Inhibition of human RSK2 in presence of ATP relative to control. The conditions noted are these: concentration not given here.
The next data set has as its system NCI-H520. The data set can be described thus: Antiproliferative activity against human NCI-H520 cells assessed as inhibition of cell proliferation incubated for 3 days by CellTiter-Glo Luminescent Cell Viability Assay. The class given is functional, cell-based. The conditions noted are these: NCI-H520, 72 h. The essentials:
(§1)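 Cells of each line were plated in 384-well plates on day 1 and exposed to compound from day 2 for 3 days. On day 5 all medium was aspirated. Viable cell number was read by CellTiter-Glo luminescence, which quantifies cellular ATP.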
(ATP-based viability assays read luminescence as a measure of living cells.)

The target of data set [2] is Serine/threonine-protein kinase PAK 4 (Homo sapiens, UniProt O96013). Conditions: dose 50.0 µM.
Chain of Serine/threonine-protein kinase PAK 4 (O96013 whole entry, looked up): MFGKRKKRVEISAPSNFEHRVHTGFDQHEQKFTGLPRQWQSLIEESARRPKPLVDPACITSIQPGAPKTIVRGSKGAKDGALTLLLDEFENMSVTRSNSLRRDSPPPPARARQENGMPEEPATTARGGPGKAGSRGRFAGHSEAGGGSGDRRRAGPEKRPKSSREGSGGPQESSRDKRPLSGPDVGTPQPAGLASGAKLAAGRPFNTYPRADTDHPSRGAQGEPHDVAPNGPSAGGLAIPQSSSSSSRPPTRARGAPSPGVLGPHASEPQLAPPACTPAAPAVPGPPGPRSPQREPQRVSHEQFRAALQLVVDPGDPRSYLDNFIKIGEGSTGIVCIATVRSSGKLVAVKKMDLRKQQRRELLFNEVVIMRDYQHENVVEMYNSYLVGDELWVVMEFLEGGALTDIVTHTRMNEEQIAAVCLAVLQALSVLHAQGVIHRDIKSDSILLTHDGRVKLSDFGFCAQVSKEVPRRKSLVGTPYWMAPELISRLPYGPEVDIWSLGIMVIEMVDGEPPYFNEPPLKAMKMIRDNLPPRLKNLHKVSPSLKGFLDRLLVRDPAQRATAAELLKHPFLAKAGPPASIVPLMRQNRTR
The test system of the next data set is NCI-H23. Description: Inhibition of anchorage independent cell growth in human NCI-H23 cells incubated for 6 days by Alamar blue reagent based fluorescence plate reader analysis. The class given is functional. The conditions noted are these: NCI-H23, 144 h. For orientation: The colour change of resazurin is a common sign of viable cells or microbes.
The test system of another data set is NCI-H1581. The data set can be described thus: Antiproliferative activity against human NCI-H1581 cells assessed as inhibition of cell proliferation incubated for 3 days by CellTiter-Glo Luminescent Cell Viability Assay. The class given is functional, cell-based. Conditions: NCI-H1581, 72 h. Put shortly: (§2)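 Cancer cell lines seeded in 384-well plates on day 1; compound added on day 2 and left for 3 days. On day 5 all medium was aspirated, and viable cells were quantified by CellTiter-Glo luminescence, which measures cellular ATP. Dose-dependent effects on proliferation were determined.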

The test system of data set [3] is HCT-116. The data set can be described thus: Antitumor activity against human HCT-116 cells xenografted in nude mouse assessed as reduction in MEK1 phosphorylation at S221 residue at 15 to 150 mg/kg/day administered via pump for 18 hrs by Reverse-Phase protein array analysis. The class given is functional, organism-based. Conditions: dose 15-150 mg/kg/day. (In general: Xenograft models place foreign cells or tissue in a host animal.)

Data set [4] relates to HCT-116. Description: Antitumor activity against human HCT-116 cells xenografted in nude mouse assessed as tumor growth inhibition at 7.5 mg/kg, po administered twice daily for 9 to 18 days relative to control. The class given is functional. Conditions: time 9-18 day, read-out: TGI.
Another data set concerns NCI-H1395. The data set can be described thus: Inhibition of anchorage independent cell growth in human NCI-H1395 cells incubated for 6 days by Alamar blue reagent based fluorescence plate reader analysis. Conditions: NCI-H1395, 144 h. The class given is functional.
Data set [5] can be described thus: Inhibition of YFP/YFP variant coding sequence fused PAK4/cofilin (unknown origin) expressed in HEK293 cells incubated for 8 to 24 hrs by fluorescence based analysis. The class given is cell-based, Homo sapiens.
Another data set concerns MCF7. The data set can be described thus: Antiproliferative activity against human MCF7 cells assessed as inhibition of cell proliferation incubated for 3 days by CellTiter-Glo Luminescent Cell Viability Assay. The class given is functional, cell-based. Conditions: MCF7, 72 h. The essentials:
as §2

The test system of a further data set is SW-620. Description: Antiproliferative activity against human SW620 cells assessed as inhibition of cell proliferation incubated for 3 days by CellTiter-Glo Luminescent Cell Viability Assay. The class given is functional, cell-based. The conditions noted are these: SW-620, 72 h. The essentials: as §1
For another data set, the system named is NCI-H358. The data set can be described thus: Antiproliferative activity against human NCI-H358 cells assessed as inhibition of cell proliferation incubated for 3 days by CellTiter-Glo Luminescent Cell Viability Assay. The class given is functional, cell-based. The conditions noted are these: NCI-H358, 72 h. The essentials:
as §1

Data set [6] has as its target AMP-activated protein kinase (AMPK) alpha-1/beta-1/gamma-1 (Homo sapiens, UniProt P54619+Q13131+Q9Y478). The data set can be described thus: Inhibition of human AMPK alpha1/beta1/gamma1 in presence of ATP. The class given is protein-complex assay.
Data set [7] is described as follows: Drug exposure in nude mouse xenografted with human HCT-116 cells at 1.1 to 3.3 mg/kg, sc administered for 6 days. The class given is ADME, organism-based. The conditions noted are these: in vivo, dose 1.1-3.3 mg/kg, time 6 day, read-out: Drug uptake.
For data set [8], the target named is High affinity nerve growth factor receptor (Homo sapiens, UniProt P04629). Description: Inhibition of human TRKa in presence of ATP.
Chain of High affinity nerve growth factor receptor (P04629 whole entry): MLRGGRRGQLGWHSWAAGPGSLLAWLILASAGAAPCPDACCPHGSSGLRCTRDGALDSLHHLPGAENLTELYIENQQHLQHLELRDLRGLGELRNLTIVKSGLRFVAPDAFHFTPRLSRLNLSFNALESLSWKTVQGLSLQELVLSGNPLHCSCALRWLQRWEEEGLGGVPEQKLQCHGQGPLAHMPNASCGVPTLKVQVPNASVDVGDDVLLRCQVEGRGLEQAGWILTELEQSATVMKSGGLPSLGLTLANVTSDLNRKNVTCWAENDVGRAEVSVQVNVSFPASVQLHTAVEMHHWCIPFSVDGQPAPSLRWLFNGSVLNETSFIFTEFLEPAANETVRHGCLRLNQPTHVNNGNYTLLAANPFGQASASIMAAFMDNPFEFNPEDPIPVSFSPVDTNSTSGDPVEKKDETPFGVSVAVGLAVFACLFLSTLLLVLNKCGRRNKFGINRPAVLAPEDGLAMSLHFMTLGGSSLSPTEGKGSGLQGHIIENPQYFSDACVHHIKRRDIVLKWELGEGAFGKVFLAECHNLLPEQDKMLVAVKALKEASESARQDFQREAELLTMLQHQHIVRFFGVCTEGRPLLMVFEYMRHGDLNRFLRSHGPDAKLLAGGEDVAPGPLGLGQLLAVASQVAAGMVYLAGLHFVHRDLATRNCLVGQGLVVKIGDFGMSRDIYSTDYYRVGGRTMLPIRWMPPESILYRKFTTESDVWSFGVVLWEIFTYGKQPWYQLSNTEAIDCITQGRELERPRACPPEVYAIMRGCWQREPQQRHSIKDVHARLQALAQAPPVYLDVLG
The test system of a further data set is Panc 02.03. Description: Antiproliferative activity against human Panc 02.03 cells assessed as inhibition of cell proliferation incubated for 3 days by CellTiter-Glo Luminescent Cell Viability Assay. The class given is functional, cell-based. Conditions: Panc 02.03, 72 h. The essentials: as §1
The target of data set [9] is T1, Serine/threonine-protein kinase D1 (Homo sapiens, UniProt Q15139).
T1 sequence (Q15139 whole entry): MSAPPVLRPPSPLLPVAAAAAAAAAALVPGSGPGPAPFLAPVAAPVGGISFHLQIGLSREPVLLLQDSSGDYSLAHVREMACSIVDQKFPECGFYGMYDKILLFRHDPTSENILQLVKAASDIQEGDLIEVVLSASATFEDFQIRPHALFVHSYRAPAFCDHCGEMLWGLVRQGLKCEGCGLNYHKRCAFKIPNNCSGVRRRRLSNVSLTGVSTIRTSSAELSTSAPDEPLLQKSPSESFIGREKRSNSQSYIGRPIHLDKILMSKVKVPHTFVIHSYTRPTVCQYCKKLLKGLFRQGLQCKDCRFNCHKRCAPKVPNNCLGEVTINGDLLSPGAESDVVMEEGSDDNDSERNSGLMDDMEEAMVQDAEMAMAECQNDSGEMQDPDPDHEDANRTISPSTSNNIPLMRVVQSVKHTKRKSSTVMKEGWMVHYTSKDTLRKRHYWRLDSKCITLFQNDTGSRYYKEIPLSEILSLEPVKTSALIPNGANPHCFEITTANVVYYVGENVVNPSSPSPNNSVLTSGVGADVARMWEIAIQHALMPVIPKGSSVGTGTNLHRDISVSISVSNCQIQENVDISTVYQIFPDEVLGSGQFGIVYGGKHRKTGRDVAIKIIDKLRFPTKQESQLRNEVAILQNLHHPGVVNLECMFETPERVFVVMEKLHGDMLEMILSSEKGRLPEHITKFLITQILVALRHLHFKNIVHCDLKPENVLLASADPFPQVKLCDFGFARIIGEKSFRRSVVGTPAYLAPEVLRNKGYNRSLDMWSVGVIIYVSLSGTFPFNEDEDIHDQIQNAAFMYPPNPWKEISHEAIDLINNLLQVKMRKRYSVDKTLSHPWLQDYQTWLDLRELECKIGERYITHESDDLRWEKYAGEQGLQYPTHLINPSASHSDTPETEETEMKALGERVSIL
Description: Inhibition of human PKCmu in presence of ATP.

Active and inactive are the calls of the source. No cut-off for these calls is given here.

Chain of Ribosomal protein S6 kinase alpha-3 (P51812 whole entry): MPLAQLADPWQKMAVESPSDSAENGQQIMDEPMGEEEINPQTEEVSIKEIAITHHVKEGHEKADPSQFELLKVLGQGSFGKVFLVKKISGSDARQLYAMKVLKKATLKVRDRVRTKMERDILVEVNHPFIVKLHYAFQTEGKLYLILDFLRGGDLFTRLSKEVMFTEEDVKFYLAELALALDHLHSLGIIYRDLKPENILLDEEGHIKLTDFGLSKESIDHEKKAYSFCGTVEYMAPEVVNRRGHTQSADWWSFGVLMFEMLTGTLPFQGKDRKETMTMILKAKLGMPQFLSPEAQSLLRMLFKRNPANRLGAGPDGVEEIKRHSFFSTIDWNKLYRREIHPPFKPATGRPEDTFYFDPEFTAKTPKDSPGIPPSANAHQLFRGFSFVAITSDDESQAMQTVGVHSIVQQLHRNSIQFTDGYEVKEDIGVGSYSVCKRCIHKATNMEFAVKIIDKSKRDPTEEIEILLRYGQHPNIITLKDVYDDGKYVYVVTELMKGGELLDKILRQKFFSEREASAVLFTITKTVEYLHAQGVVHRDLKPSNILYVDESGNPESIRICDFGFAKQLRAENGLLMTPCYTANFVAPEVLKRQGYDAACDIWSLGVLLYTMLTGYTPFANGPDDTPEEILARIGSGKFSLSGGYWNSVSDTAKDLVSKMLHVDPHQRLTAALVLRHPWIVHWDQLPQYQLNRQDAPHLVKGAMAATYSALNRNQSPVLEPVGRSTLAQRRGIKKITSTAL
Chain of AMP-activated protein kinase (AMPK) alpha-1/beta-1/gamma-1 (P54619 whole entry): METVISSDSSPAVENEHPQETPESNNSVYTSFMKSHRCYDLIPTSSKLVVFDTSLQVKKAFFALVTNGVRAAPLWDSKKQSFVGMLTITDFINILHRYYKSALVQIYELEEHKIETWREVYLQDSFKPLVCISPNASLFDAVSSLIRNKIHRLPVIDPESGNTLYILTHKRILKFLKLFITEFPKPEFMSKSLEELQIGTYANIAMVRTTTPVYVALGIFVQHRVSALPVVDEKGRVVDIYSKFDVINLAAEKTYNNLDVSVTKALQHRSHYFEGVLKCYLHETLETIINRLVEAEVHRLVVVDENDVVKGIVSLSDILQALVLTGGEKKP
Chain of AMP-activated protein kinase (AMPK) alpha-1/beta-1/gamma-1 (Q9Y478 whole entry): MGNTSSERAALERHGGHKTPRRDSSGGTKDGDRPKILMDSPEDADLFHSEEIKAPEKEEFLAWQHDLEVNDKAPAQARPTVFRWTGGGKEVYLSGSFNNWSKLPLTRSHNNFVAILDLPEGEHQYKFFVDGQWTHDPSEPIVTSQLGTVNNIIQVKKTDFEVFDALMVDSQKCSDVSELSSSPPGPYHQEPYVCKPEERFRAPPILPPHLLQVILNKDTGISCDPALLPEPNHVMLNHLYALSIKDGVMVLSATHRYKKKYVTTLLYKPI
Chain of AMP-activated protein kinase (AMPK) alpha-1/beta-1/gamma-1 (Q13131 whole entry): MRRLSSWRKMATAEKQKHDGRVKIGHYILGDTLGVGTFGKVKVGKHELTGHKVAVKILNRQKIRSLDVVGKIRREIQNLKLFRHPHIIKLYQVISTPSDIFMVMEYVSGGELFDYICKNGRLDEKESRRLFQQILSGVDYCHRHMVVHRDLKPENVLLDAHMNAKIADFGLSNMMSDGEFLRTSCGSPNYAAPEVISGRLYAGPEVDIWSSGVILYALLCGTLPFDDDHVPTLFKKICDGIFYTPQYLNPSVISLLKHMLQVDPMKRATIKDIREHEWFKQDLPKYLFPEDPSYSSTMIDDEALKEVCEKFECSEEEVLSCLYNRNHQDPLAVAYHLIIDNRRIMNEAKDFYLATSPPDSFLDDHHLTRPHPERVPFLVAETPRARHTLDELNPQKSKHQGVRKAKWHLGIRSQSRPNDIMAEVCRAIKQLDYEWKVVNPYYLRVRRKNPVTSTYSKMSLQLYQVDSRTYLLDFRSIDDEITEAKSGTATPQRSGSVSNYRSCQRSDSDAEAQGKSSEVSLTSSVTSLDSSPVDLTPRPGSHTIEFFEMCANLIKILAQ

Regarding `Cc1nc(Nc2n[nH]c3c2CN(C(=O)N[C@H](CN(C)C)c2ccccc2)C3(C)C)c2sccc2n1` [PF-03758309], the inhibition (usually the change of the read-out against control, counted positive when it falls) in [1] was 101%. Moreover, the IC50 (usually the concentration at which inhibition is half-maximal) in the data set with NCI-H520 was determined as 5.6 nM; in the data set on NCI-H23, 3.45 nM; with NCI-H1581 it was 0.6 nM; in the data set on NCI-H1395, 7.62 nM; in data set [5], 10.4 nM; in the data set with MCF7 it was 44.6 nM. In addition, the IC50 turned out to be 5.7 nM with SW-620; 11 nM in the data set on NCI-H358; 1 nM in data set [6]; 513 nM in data set [8]; 540 nM in the data set with Panc 02.03; 21 nM in data set [9]. In data set [2], this compound registered a TdeltaS of 6.7 kcal/mol. The result with HCT-116 [3] was Active. Further, the inhibition in vivo at 7.5 mg/kg in the data set on HCT-116 [4] turned out to be 64%. In addition, the concentration at 144 h in data set [7] came to 0.14 nM.
